Data: ChEMBL document CHEMBL4351026, “Antifungal activity, mode of action variability, and subcellular distribution of coumarin-based antifungal azoles” (Eur J Med Chem, 2019)
pIC50: −log10 of the molar value. In brackets after ≈: the same amount, converted by molar mass. Activity calls are given as the source filed them. The calls are words filed in the database; no cut-off is given here.

Key:
HEK-293T [1] = test: (§1) Cytotoxicity against human HEK293T cells assessed as reduction in cell viability at 5 to 50 uM incubated for 24 hrs by XTT assay relative to control; format: cell-based; settings: hek-293t, 24 h, 50 µM
Outline: (§2)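 HEK-293T cells were grown in DMEM with 10% FBS, 1% NEAA, 1% pyruvate and pen-strep-nystatin at 37 °C and 5% CO2. 7000 cells/well were seeded on poly-D-lysine-coated wells. After 24 h the medium was renewed and compounds were added at 5–50 µM from 1 mM stocks in 10% DMSO/0.3% Tween/PBS. After 24 h, XTT was added for 2 h at 37 °C, with absorbance read at 475 nm (reference 660 nm).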

Candida albicans [2] = test: Antifungal activity against ERG11/ERG3 knocked out Candida albicans SN152 assessed as zone of inhibition at 25 ug […] by disk diffusion method; format: functional, organism-based
[3] = tested on: Meyerozyma guilliermondii; test: Antifungal activity against Candida guilliermondii T-47 assessed as reduction in fungal cell growth incubated for 24 hrs by MTT based broth double dilution method; format: functional; settings: T-47, 24 h
Outline: (§3)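 Broth double-dilution in Casitone broth. Starter cultures were grown 24 or 48 h at 37 °C, 5% CO₂, diluted 1:100, and added to serial two-fold dilutions at 64 to 0.007 µg/mL. Final inoculum was 5 x 10^4 to 5 x 10^5 CFU/mL; DMSO was 0.0012–1.3%. Plates were incubated at 37 °C, 5% CO₂, then MTT was added for 2 h. MIC followed CLSI M27-A3. Triplicates, two independent experiments.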

Candida albicans [4] = test: Antifungal activity against Candida albicans P-87 assessed as reduction in fungal cell growth incubated for 24 hrs by MTT based broth double dilution method; format: functional; settings: P-87, 24 h; outline: as §3
Nakaseomyces glabratus [5] = test: Antifungal activity against Candida glabrata 192 assessed as reduction in fungal cell growth incubated for 24 hrs by MTT based broth double dilution method; format: functional; settings: Nakaseomyces glabratus, 192, 24 h; outline: as §3
Nakaseomyces glabratus [6] = test: Antifungal activity against Candida glabrata 192 assessed as reduction in fungal cell growth incubated for 48 hrs by MTT based broth double dilution method; format: functional; settings: Nakaseomyces glabratus, 192, 48 h; outline: as §3
Candida parapsilosis [7] = test: Antifungal activity against Candida parapsilosis ATCC 22019 assessed as reduction in fungal cell growth incubated for 24 hrs by MTT based broth double dilution method; format: functional; settings: Lodderomyces parapsilosis, ATCC 22019, 24 h; outline: as §3
[8] = Cytotoxicity against human HepG2 cells assessed as reduction in cell viability at 5 to 50 uM incubated for 24 hrs by XTT assay relative to control; format: cell-based; settings: read-out: INH
Outline: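 HepG2 cells were maintained in RPMI with 15% FBS, 1% NEAA, 1% pyruvate and pen-strep-nystatin at 37 °C and 5% CO2. 4000 cells/well were plated on poly-D-lysine coating and given fresh medium after 24 h. Compounds were dosed at 5–50 µM from 1 mM stocks in 10% DMSO/0.3% Tween/PBS and incubated 24 h. Viability was read by XTT (2 h, 37 °C) at 475 nm against 660 nm.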

Candida albicans [9] = test: Antifungal activity against Candida albicans ATCC 90028 assessed as reduction in fungal cell growth incubated for 24 hrs by MTT based broth double dilution method; format: functional; settings: ATCC 90028, 24 h; outline: as §3
Candida parapsilosis [10] = test: Antifungal activity against Candida parapsilosis ATCC 90018 assessed as reduction in fungal cell growth incubated for 24 hrs by MTT based broth double dilution method; format: functional; settings: Lodderomyces parapsilosis, ATCC 90018, 24 h; outline: as §3
Candida albicans [11] = test: Antifungal activity against Candida albicans SN152 assessed as zone inhibition at 25 ug incubated for 24 hrs by disk diffusion method; format: functional, organism-based
Outline: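 Strains were streaked on YPD agar and grown at 30 °C: 24 h for parental SN152, 48 h for the erg11ΔΔ erg3ΔΔ mutant. Colonies were suspended in PBS and adjusted to OD 0.02 (SN152) or 0.03 (mutant), then spread on Casitone plates. A 6-mm disk loaded with 25 µg compound was placed centrally. Plates were incubated at 30 °C and photographed after 24 h.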

Candida albicans [12] = test: Antifungal activity against Candida albicans ATCC 90028 assessed as reduction in fungal cell growth incubated for 48 hrs by MTT based broth double dilution method; format: functional; settings: ATCC 90028, 48 h; outline: as §3
Nakaseomyces glabratus [13] = test: Antifungal activity against Candida glabrata ATCC 66032 assessed as reduction in fungal cell growth incubated for 24 hrs by MTT based broth double dilution method; format: functional; settings: ATCC 66032, 24 h; outline: as §3
Candida albicans [14] = test: Antifungal activity against Candida albicans SN152 assessed as reduction in fungal cell growth incubated for 24 hrs by MTT based broth double dilution method; format: functional; settings: SN152, 24 h; outline: as §3
Candida dubliniensis = test: Antifungal activity against Candida dubliniensis T-99 assessed as reduction in fungal cell growth incubated for 24 hrs by MTT based broth double dilution method; format: functional; settings: T-99, 24 h; outline: as §3
Nakaseomyces glabratus [15] = test: Antifungal activity against Candida glabrata ATCC 2001 assessed as reduction in fungal cell growth incubated for 24 hrs by MTT based broth double dilution method; format: functional; settings: ATCC 2001, 24 h; outline: as §3
Candida albicans [16] = test: Antifungal activity against Candida albicans SN152 assessed as reduction in fungal cell growth incubated for 48 hrs by MTT based broth double dilution method; format: functional; settings: SN152, 48 h; outline: as §3
Nakaseomyces glabratus [17] = test: Antifungal activity against Candida glabrata ATCC 66032 assessed as reduction in fungal cell growth incubated for 48 hrs by MTT based broth double dilution method; format: functional; settings: ATCC 66032, 48 h; outline: as §3
Cytochrome P450 3A4 = Cytochrome P450 3A4 (Homo sapiens, UniProt P08684); test: Inhibition of recombinant human CYP3A4 using Luciferin-PPXE as substrate preincubated for 10 mins followed by NADPH addition measured after 15 mins by luminometric method; format: ADME
Cytochrome P450 3A4, sequence (P08684 whole entry): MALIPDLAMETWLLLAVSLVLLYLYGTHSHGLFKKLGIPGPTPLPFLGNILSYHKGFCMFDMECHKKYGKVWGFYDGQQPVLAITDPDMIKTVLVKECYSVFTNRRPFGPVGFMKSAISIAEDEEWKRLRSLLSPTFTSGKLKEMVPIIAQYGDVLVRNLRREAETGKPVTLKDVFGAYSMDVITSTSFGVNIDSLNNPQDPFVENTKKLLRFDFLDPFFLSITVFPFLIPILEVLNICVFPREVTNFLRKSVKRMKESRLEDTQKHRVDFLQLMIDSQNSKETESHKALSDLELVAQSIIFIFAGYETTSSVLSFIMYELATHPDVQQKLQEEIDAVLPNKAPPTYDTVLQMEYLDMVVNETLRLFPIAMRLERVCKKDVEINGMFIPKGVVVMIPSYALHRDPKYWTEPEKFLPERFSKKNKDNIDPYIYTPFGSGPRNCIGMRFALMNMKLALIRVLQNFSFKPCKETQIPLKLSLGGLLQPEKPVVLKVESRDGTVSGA
Outline: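 P450-Glo luminescent assay, Luciferin-PPXE substrate. Compound was mixed with membranes containing recombinant human CYP3A4; controls were vehicle with membranes lacking CYP3A4. After 10 min preincubation at 37 °C, NADPH regeneration reagent was added and the mixture kept 15 min at 37 °C. Luciferin detection reagent stopped the reaction; after 20 min at room temperature, luminescence was read. Duplicates.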

[18] = Drug distribution in Candida albicans SN152 assessed as subcellular compound distribution at 10 uM incubated for 60 mins by fluorescent imaging analysis; format: ADME; settings: 1 h
Outline: (§4)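 Yeast were grown overnight at 30 °C in YPD liquid, diluted 1:10, and grown 2 h at 30 °C to log phase. Fluorescent azole was added at 10 µM final and incubated 60 min in the dark. Cells were washed once in PBS and imaged on slides in bright field and fluorescence (ex 427 nm, em 510 nm).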

[19] = Drug distribution in Candida glabrata 2001 assessed as subcellular compound distribution at 10 uM incubated for 60 mins by fluorescent imaging analysis; format: ADME; settings: nakaseomyces glabratus, 1 h; outline: as §4
[20] = as §1; format: cell-based, HEK-293T; settings: HEK293T cells, read-out: INH; outline: as §2
HepG2 = test: Cytotoxicity against human HepG2 cells assessed as reduction in cell viability at 5 to 50 uM incubated for 24 hrs by XTT assay; format: cell-based; settings: hepg2, 24 h
Outline: (§5)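 HEK-293T were grown in DMEM with 10% FBS; HepG2 in RPMI with 15% FBS; both at 37 °C, 5% CO₂. Cells (4000 HepG2 or 7000 HEK-293T per well) were seeded on poly-D-lysine wells. After 24 h the medium was renewed and compounds added at 5–50 µM from 1 mM stocks in 10% DMSO/0.3% Tween/PBS. After 24 h more, XTT was added for 2 h at 37 °C; absorbance was read at 475 nm against 660 nm reference.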

HEK-293T [21] = test: Cytotoxicity against human HEK293T cells assessed as reduction in cell viability at 5 to 50 uM incubated for 24 hrs by XTT assay; format: cell-based; outline: as §5

Compound	inhibition zone (IZ) (Candida albicans [2])	MIC [3]	MIC (Candida albicans [4])	MIC (Nakaseomyces glabratus [5])	MIC (Nakaseomyces glabratus [6])	MIC (Candida parapsilosis [7])	cytotoxicity at 24 h, up to 50 µM [8]	MIC (Candida albicans [9])	MIC (Candida parapsilosis [10])	inhibition zone (IZ) (Candida albicans [11])	MIC (Candida albicans [12])	MIC (Nakaseomyces glabratus [13])	MIC (Candida albicans [14])	MIC (Candida dubliniensis)	MIC (Nakaseomyces glabratus [15])	MIC (Candida albicans [16])	MIC (Nakaseomyces glabratus [17])	pIC50 (Cytochrome P450 3A4)	other results
C[C@@H](c1ncncc1F)[C@](O)(Cn1cncn1)c1ccc(F)cc1F [VORICONAZOLE]	inactive	0.06 µg/mL (≈ 0.172 µM)	0.007 µg/mL (≈ 0.02 µM)	0.125 µg/mL (≈ 0.358 µM)	0.25 µg/mL (≈ 0.716 µM)	0.03 µg/mL (≈ 0.0859 µM)	< 40%	0.007 µg/mL (≈ 0.02 µM)	0.015 µg/mL (≈ 0.0429 µM)	Active	0.007 µg/mL (≈ 0.02 µM)	0.5 µg/mL (≈ 1.43 µM)	0.007 µg/mL (≈ 0.02 µM)	0.06 µg/mL (≈ 0.172 µM)	2 µg/mL (≈ 5.73 µM)	0.007 µg/mL (≈ 0.02 µM)	4 µg/mL (≈ 11.5 µM)	–	Activity (HEK-293T [1]): < 40%
CCN(CC)c1ccc2cc(C(=O)NCC(O)(Cn3ccnc3)c3ccc(F)cc3F)c(=O)oc2c1 (racemic)	Active	0.5 µg/mL (≈ 1.01 µM)	0.06 µg/mL (≈ 0.121 µM)	2 µg/mL (≈ 4.03 µM)	4 µg/mL (≈ 8.06 µM)	0.125 µg/mL (≈ 0.252 µM)	–	0.015 µg/mL (≈ 0.0302 µM)	0.015 µg/mL (≈ 0.0302 µM)	Active	0.06 µg/mL (≈ 0.121 µM)	8 µg/mL (≈ 16.1 µM)	0.06 µg/mL (≈ 0.121 µM)	0.5 µg/mL (≈ 1.01 µM)	8 µg/mL (≈ 16.1 µM)	0.125 µg/mL (≈ 0.252 µM)	32 µg/mL (≈ 64.4 µM)	5.88	Drug uptake [18]: Active; Drug uptake [19]: Active
CCN(CC)c1ccc2cc(C(=O)NCC(O)(Cn3cncn3)c3ccc(Cl)cc3Cl)c(=O)oc2c1 (racemic)	inactive	0.25 µg/mL (≈ 0.471 µM)	0.03 µg/mL (≈ 0.0566 µM)	4 µg/mL (≈ 7.54 µM)	> 64 µg/mL	0.5 µg/mL (≈ 0.943 µM)	< 40%	0.03 µg/mL (≈ 0.0566 µM)	0.06 µg/mL (≈ 0.113 µM)	Active	0.06 µg/mL (≈ 0.113 µM)	4 µg/mL (≈ 7.54 µM)	0.03 µg/mL (≈ 0.0566 µM)	0.5 µg/mL (≈ 0.943 µM)	16 µg/mL (≈ 30.2 µM)	0.06 µg/mL (≈ 0.113 µM)	> 64 µg/mL	6.45	cytotoxicity at 24 h, up to 50 µM [20]: < 40%; Activity (HepG2): Non-Toxic; Activity (HEK-293T [21]): Non-Toxic
